Laboratory results reported in ChEMBL document CHEMBL1221310, “Discovery of potent HIV integrase inhibitors active against raltegravir resistant viruses” (Bioorg Med Chem Lett, 2010).

What was measured:
[1] = system: Human immunodeficiency virus; experiment: Antiviral activity against wild type HIV assessed as inhibition of p24 antigen production after 48 hrs by cell based luciferase reporter gene assay; type: functional, organism-based; details: Human immunodeficiency virus 1, 48 h
[2] = system: Human immunodeficiency virus; experiment: Antiviral activity against raltegravir-resistant HIV expressing integrase N155H/E92Q mutant infected in HEK293T cells after 48 hrs by luciferase reporter gene assay; type: functional, organism-based, HEK-293T
Procedure, shortened: (§1)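 VSV-G-pseudotyped, env-deleted HIV-1 carrying luciferase in nef, made by cotransfecting 293T cells; integrase resistance mutations introduced by site-directed mutagenesis. 293T cells seeded 16 h before compound, preincubated with compound 4 h at 37 °C, then infected with virus giving about 10,000 luciferase light units without compound. Luciferase read 48 h post-infection.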

[3] = system: Human immunodeficiency virus; experiment: Antiviral activity against raltegravir-resistant HIV expressing integrase Q148H/G140S mutant infected in HEK293T cells after 48 hrs by luciferase reporter gene assay; type: functional, organism-based; details: Human immunodeficiency virus 1, HEK-293T; procedure, shortened: as §1
[4] = Inhibition of HIV integrase after 2 hrs by combined strand transfer assay; parameters: species or system Human immunodeficiency virus
Procedure, shortened: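 Integrase (400 ng) was incubated 2 h at 37 °C with 30 nM pre-processed U5 LTR duplex substrate, one strand DIG-tagged and the other biotin-tagged. 3′-processing/strand-transfer products were captured on streptavidin plates and detected with anti-DIG-alkaline phosphatase and p-nitrophenyl phosphate.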

[5] = Half life in microsomes; type: ADME, Microsome
[6] = system: Human immunodeficiency virus; experiment: Antiviral activity against wild type HIV assessed as inhibition of p24 antigen production after 48 hrs by cell based luciferase reporter gene assay in presence of 10% normal human serum; type: functional, organism-based; details: Human immunodeficiency virus 1, 48 h
[7] = system: Human immunodeficiency virus; experiment: Antiviral activity against raltegravir-resistant HIV expressing integrase N155H/E92Q mutant infected in HEK293T cells after 48 hrs by luciferase reporter gene assay in presence of 10% FBS; type: functional, organism-based; details: Human immunodeficiency virus 1, HEK-293T; procedure, shortened: as §1
[8] = system: Human immunodeficiency virus; experiment: Antiviral activity against wild type HIV assessed as inhibition of p24 antigen production after 48 hrs by cell based luciferase reporter gene assay in presence of 50% normal human serum; type: functional, organism-based; details: Human immunodeficiency virus 1, 48 h
[9] = system: Human immunodeficiency virus; experiment: Antiviral activity against raltegravir-resistant HIV expressing integrase Q148H/G140S mutant infected in HEK293T cells after 48 hrs by luciferase reporter gene assay in presence of 10% FBS; type: functional, organism-based; details: Human immunodeficiency virus 1, HEK-293T; procedure, shortened: as §1
[10] = Human immunodeficiency virus 1, HEK-293T, 48 h, read-out: EC50

Structure (SMILES)	EC50 [1]	EC50 [2, 10]	EC50 [3]	IC50 ([4]; read-out: IC50)	EC50 ([2]; hek-293t)	IC50 [4]	half-life [5]	EC50 [6]	EC50 [7]	EC50 [8]	EC50 [9]
O=c1c(O)c(-c2ncc(Cc3ccc(F)cc3)s2)nc2c(N3CCCS3(=O)=O)cc(N3CCOCC3)cn12	0.0064 µM	0.0495 µM	0.28 µM	0.048 µM							
O=c1c(O)c(-c2ncc(Cc3ccc(F)cc3)s2)nc2ccc(N3CCOCC3)cn12	0.032 µM	0.0745 µM	3 µM	0.02 µM							
O=c1c(O)c(-c2ncc(Cc3ccc(F)cc3)s2)nc2c(Br)cc(N3CCOCC3)cn12	0.014 µM	0.019 µM	2.5 µM	0.042 µM							
COc1cc(N2CCOCC2)cn2c(=O)c(O)c(-c3ncc(Cc4ccc(F)cc4)s3)nc12	0.1 µM		5.9 µM		Not Active	Not Active					
CC(=O)c1cc(N2CCOCC2)cn2c(=O)c(O)c(-c3ncc(Cc4ccc(F)cc4)s3)nc12	0.0095 µM		0.885 µM	0.015 µM	Not Active						
CC(O)c1cc(N2CCOCC2)cn2c(=O)c(O)c(-c3ncc(Cc4ccc(F)cc4)s3)nc12 (stereo not drawn)	0.0105 µM		0.8 µM		Not Active	Not Active					
CC(c1cc(N2CCOCC2)cn2c(=O)c(O)c(-c3ncc(Cc4ccc(F)cc4)s3)nc12)N1CCCCC1 (stereo not drawn)	0.11 µM		5.5 µM		Not Active	Not Active					
O=C(c1cc(N2CCOCC2)cn2c(=O)c(O)c(-c3ncc(Cc4ccc(F)cc4)s3)nc12)N1CCCC1	0.081 µM	0.2 µM	1.18 µM	0.07 µM							
CN1CCN(c2cc(N3CCOCC3)cn3c(=O)c(O)c(-c4ncc(Cc5ccc(F)cc5)s4)nc23)S1(=O)=O	0.0085 µM	0.0185 µM	0.112 µM	0.038 µM							
O=C1CCCN1c1cc(N2CCOCC2)cn2c(=O)c(O)c(-c3ncc(Cc4ccc(F)cc4)s3)nc12	0.021 µM		0.335 µM		Not Active	Not Active					
O=C1OCCN1c1cc(N2CCOCC2)cn2c(=O)c(O)c(-c3ncc(Cc4ccc(F)cc4)s3)nc12	0.0071 µM	0.025 µM	0.108 µM	0.026 µM							
O=C1OCCCN1c1cc(N2CCOCC2)cn2c(=O)c(O)c(-c3ncc(Cc4ccc(F)cc4)s3)nc12	0.0043 µM	0.0105 µM	0.0165 µM			Not Active					
CN1CCN(c2cc(N3CCOCC3)cn3c(=O)c(O)c(-c4ncc(Cc5ccc(F)cc5)s4)nc23)C1=O	0.024 µM	0.01 µM	0.071 µM	0.047 µM							
CN1CCCN(c2cc(N3CCOCC3)cn3c(=O)c(O)c(-c4ncc(Cc5ccc(F)cc5)s4)nc23)C1=O	0.0115 µM	0.0215 µM	0.034 µM			Not Active					
CC(C)N1CCN(c2cc(N3CCOCC3)cn3c(=O)c(O)c(-c4ncc(Cc5ccc(F)cc5)s4)nc23)C1=O	0.0075 µM	0.0097 µM	0.018 µM	0.019 µM							
CC(C)N(C)C(=O)N(C)c1cc(N2CCOCC2)cn2c(=O)c(O)c(-c3ncc(Cc4ccc(F)cc4)s3)nc12	0.0165 µM		0.12 µM		Not Active	Not Active					
CC(C)N(C)C(=O)Nc1cc(N2CCOCC2)cn2c(=O)c(O)c(-c3ncc(Cc4ccc(F)cc4)s3)nc12	0.022 µM		> 10 µM		Not Active	Not Active					
CN1CCN(c2cc(N(C)C)cn3c(=O)c(O)c(-c4ncc(Cc5ccc(F)cc5)s4)nc23)C1=O	0.0195 µM	0.0325 µM	0.0925 µM	0.09 µM							
CN1CCN(c2cc(CN3CCOCC3)cn3c(=O)c(O)c(-c4ncc(Cc5ccc(F)cc5)s4)nc23)C1=O	0.0035 µM	0.0145 µM	0.243 µM	0.025 µM							
CC(NC1CC1)c1cc(N2CCN(C)C2=O)c2nc(-c3ncc(Cc4ccc(F)cc4)s3)c(O)c(=O)n2c1 (stereo not drawn)	0.0115 µM		0.268 µM		Not Active	Not Active					
CN1CCN(c2cc(N3CCNCC3=O)cn3c(=O)c(O)c(-c4ncc(Cc5ccc(F)cc5)s4)nc23)C1=O	0.027 µM		1.1 µM		Not Active	Not Active					
CC(C)N1CCN(c2cc(N3CCN(C)C3=O)c3nc(-c4ncc(Cc5ccc(F)cc5)s4)c(O)c(=O)n3c2)CC1	0.0068 µM	0.0089 µM	0.021 µM	0.019 µM							
O=C1CNCCN1c1cc(N2CCOCC2)cn2c(=O)c(O)c(-c3ncc(Cc4ccc(F)cc4)s3)nc12							52 min	0.004 µM	0.0067 µM	0.0061 µM	0.0345 µM
CN1CCN(c2cc(N3CCCOC3=O)c3nc(-c4ncc(Cc5ccc(F)cc5)s4)c(O)c(=O)n3c2)CC1							67.8 min	0.0035 µM	0.0049 µM	0.0066 µM	0.0295 µM
CC1CN(C)CCN1c1cc(N2CCCOC2=O)c2nc(-c3ncc(Cc4ccc(F)cc4)s3)c(O)c(=O)n2c1 (stereo not drawn)							18 min	0.0042 µM	0.0052 µM	0.0055 µM	0.0405 µM
